Results published in publication PMC6421538 (ACS Medicinal Chemistry Letters, 2019).
Values joined by “and” are separate entries in the source; they are usually repeats but may differ in a detail not shown here. Equal values may be shown once. Read-outs that look alike come from different tables or passages of the source.

Experiments:
total Aβ1–x = total Aβ1–x formation; assay type: cell-based
Aβ1–37 and Aβ1–38 = experiment: urea gel Western blotting of Aβ species; assay type: cell-based
CYP3A4 [1] = target: T1, CYP3A4 (Homo sapiens, UniProt P08684); experiment: CYP 3A4 HLM time-dependent inhibition; assay type: in vitro ADME
T1 sequence (P08684 whole entry): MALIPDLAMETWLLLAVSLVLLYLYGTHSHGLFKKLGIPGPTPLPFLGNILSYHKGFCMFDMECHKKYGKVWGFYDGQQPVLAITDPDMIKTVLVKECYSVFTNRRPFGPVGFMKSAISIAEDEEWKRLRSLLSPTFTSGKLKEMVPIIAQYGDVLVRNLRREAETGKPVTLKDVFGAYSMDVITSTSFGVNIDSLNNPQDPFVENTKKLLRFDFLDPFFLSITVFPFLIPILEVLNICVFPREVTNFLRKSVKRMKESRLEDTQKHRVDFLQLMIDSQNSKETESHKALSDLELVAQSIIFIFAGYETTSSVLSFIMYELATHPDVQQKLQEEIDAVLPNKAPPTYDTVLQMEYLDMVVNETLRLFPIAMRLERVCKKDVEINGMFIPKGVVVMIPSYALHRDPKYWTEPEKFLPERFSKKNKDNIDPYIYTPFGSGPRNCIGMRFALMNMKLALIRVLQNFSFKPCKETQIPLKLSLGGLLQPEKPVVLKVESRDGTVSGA

hERG ion channel = hERG ion channel (Homo sapiens, UniProt Q12809); experiment: hERG patch-clamp electrophysiology; assay type: cell-based
Chain of hERG ion channel (Q12809 whole entry): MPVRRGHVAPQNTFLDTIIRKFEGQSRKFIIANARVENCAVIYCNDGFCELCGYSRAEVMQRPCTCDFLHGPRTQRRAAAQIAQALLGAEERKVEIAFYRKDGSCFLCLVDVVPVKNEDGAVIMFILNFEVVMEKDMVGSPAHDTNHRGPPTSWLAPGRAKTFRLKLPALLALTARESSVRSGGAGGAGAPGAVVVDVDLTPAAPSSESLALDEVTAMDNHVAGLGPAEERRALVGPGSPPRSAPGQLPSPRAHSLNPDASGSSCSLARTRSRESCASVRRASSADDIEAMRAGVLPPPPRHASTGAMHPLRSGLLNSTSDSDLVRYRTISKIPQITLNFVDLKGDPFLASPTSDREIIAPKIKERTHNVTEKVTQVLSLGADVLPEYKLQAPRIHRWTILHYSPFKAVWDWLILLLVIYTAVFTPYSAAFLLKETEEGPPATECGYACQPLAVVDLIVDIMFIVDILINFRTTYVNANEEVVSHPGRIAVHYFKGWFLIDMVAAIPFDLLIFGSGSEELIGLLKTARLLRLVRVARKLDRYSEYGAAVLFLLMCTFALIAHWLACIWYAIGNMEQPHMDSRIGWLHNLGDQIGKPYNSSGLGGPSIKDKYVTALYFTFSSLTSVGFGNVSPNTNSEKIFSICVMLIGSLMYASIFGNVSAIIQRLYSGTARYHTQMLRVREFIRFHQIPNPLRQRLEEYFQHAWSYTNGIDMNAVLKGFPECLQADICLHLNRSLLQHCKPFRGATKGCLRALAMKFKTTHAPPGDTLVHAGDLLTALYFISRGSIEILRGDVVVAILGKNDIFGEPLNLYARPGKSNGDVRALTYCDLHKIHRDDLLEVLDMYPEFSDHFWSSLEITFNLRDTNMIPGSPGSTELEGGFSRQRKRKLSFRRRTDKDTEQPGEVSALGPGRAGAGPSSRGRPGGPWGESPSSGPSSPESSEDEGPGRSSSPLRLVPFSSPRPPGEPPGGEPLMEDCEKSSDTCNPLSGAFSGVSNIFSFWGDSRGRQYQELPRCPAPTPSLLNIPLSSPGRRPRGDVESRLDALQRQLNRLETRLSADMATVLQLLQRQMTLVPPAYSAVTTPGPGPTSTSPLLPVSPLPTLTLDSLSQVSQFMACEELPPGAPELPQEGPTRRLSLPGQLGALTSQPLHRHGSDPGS

rabbit telemetry study = assay type: in vivo
[2] = in vitro biotransformation assays; assay type: in vitro ADME
[3] = 4 day oral dosing study in rats; assay type: in vivo
[4] = test system: rest of the CYP isoforms tested (other than the CYP2C subfamily); experiment: CYP inhibition in human liver microsomes, rest of isoforms; assay type: in vitro ADME
H4-APPsw cells = experiment: Aβ species in cultured H4-APPsw cells by mass spectrometry; assay type: cell-based
[5] = pharmacokinetics in cynomolgus monkey; details: male, in vivo, iv, 1 mg/kg
[6] = 2-week oral repeat dose toxicity study in rats; assay type: in vivo
Summary of the method: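 Rats received the test compound orally for 2 weeks at 10, 30 and 100 mg/kg in repeat dosing. Endpoints included signs of stress, food consumption, duodenal histology for Notch-related goblet cell metaplasia, and liver for hepatotoxicity and necrosis.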

pharmacokinetics in dog = details: male, beagle, in vivo, iv, 1 mg/kg
Aβ peptide species = details: intravenous administration; cited from earlier work
[7] = hemodynamics in conscious rats; assay type: in vivo; details: any dose studied
CYP3A4 mRNA = CYP3A4 mRNA induction in cryopreserved primary human hepatocytes; assay type: cell-based; details: 3.3–10 μM
[8] = projected human PK and dose; details: 110 mg QD, steady state
Summary of the method: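 Human PK was predicted by allometric scaling of rat, dog and cynomolgus monkey PK, then combined with a rat PK/PD indirect response model.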

acute oral dose in dogs = assay type: in vivo
Summary of the method: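 Dogs received a single acute oral dose of 300 mg/kg. Bilirubin and other clinical pathology were assessed, and plasma Cmax and AUC were measured. Margins were taken relative to projected human Cmax and AUC at the efficacious clinical dose.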

[9] = cited from earlier work
Caco-2 permeability = assay type: in vitro ADME; details: human
pharmacokinetics in rat = details: Sprague-Dawley, in vivo, iv, 2 mg/kg
CYP3A4 [10] = target: T1, CYP3A4; experiment: recombinant CYP3A4 inhibition; assay type: in vitro ADME
Summary of the method: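 Recombinant human CYP3A4 was incubated with the test compound for 30 min, and an IC50 was determined.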

CYP2C subfamily = experiment: CYP inhibition in human liver microsomes, CYP2C subfamily; assay type: in vitro ADME
[11] = single oral doses 10 to 1200 mg, multiweek daily 50 to 200 mg

For `CNc1nc(Nc2ccc(-n3cncn3)c(OC)c2)nc(-c2ccccc2)n1` [Compound 1], the “effect on total Aβ1–x formation” value (total Aβ1–x) was “No effect” and the “levels of Aβ1–37 and Aβ1–38” value (Aβ1–37 and Aβ1–38) was “increased levels”.

In the case of `CNc1nc(Cc2ccccc2)nc(Nc2ccc(-n3cnc(C)c3)c(OC)c2)n1` [Compound 2, 6-benzyl-N2-(3-methoxy-4-(4-methyl-1H-imidazol-1-yl)phenyl)-N4-methyl-1,3,5-triazine-2,4-diamine], the CYP3A4 inhibition (CYP3A4 [1]; in words) is reported as “potent and time-dependent CYP3A4 inhibition” and the hERG inhibition (hERG ion channel; in words) is reported as “potent hERG inhibition”.

With `CNc1nc(Nc2ccc(-n3cnc(Cl)c3)c(OC)c2)nc2c1CC[C@H]2c1ccccc1` [Compound 3] the “safety margin vs the hERG NOAEL” value (rabbit telemetry study; rabbit telemetry) was 40 fold, the metabolism [2] was “confined to N-demethylation and monohydroxylation of the D-ring” and the tissue examination finding ([3]; 4 days oral, 10, 30, and 100 mg/kg) was “hepatocellular necrosis at all doses studied”. The plasma bilirubin finding ([3]; 4 days oral, all doses, visibly yellow plasma) was “increase in unconjugated bilirubin”.

In the case of `CNc1nc(Nc2ccc(-n3cnc(C)n3)c(OC)c2)nc2c1CC[C@H]2c1ccc(F)cc1` [Compound 4, (S)-7-(4-fluorophenyl)-N^2-(3-methoxy-4-(3-methyl-1H-1,2,4-triazol-1-yl)phenyl)-N^4-methyl-6,7-dihydro-5H-cyclopenta[d]pyrimidine-2,4-diamine], the IC50 [4] is reported as greater than 17 µM, the “change in Aβ1–37 and Aβ1–38” value (H4-APPsw cells) is reported as “corresponding increase” and the “change in Aβ1–42 and Aβ1–40” value (H4-APPsw cells) is reported as “large decrease”. For the same molecule, the “total Aβ1–x” value (total Aβ1–x; concentrations up to 10 μM, Aβ1–x ELISA, H4-APPsw cells) was “unchanged”, the AMES result (AMES) was “negative” and the clearance at 24 h [5] was 31.3 ± 9.5 mL/min/kg. The “Notch-related goblet cell metaplasia in the duodenum” value ([6]; 2-week oral) was “no Notch-related goblet cell metaplasia”, the bilirubin finding ([6]; 2-week oral) was “minimal, nontoxicologically significant bilirubin elevation” and the hepatotoxicity or necrosis ([6]; 2-week oral) was “no hepatotoxicity or necrosis was observed”. For the same molecule, the tolerability ([6]; 2-week oral, 10, 30, and 100 mg/kg) was “well tolerated”, the “findings in high dose group” value ([6]; 2-week, 100 mg/kg oral) was “stress and reduced food consumption effects” and the “margin over the projected human efficacious exposure at the NOAEL” value ([6]; 2-week, NOAEL 30 mg/kg, vs 4 μM·h) was 48 fold. For the same molecule, the clearance at 24 h (pharmacokinetics in dog) was 12.5 ± 1.2 mL/min/kg, the “change in QTcf” value (rabbit telemetry study; unconscious rabbits, 3 mg/kg) was “no change” and the exposure (rabbit telemetry study; unconscious rabbits, 10 mg/kg) was 50 µM. The hemodynamic effects (rabbit telemetry study; unconscious rabbits, doses of 10 mg/kg and higher) was “increased blood pressure and decreased heart rate”, the “distribution among Aβ peptide species in rat brain and CSF” value (Aβ peptide species) was “same distribution among Aβ peptide species was recapitulated” and the “hemodynamic effects (blood pressure, heart rate)” value [7] was “not seen”. The “elevation of CYP3A4 mRNA” value (CYP3A4 mRNA) was 36–43%, the “projected human brain Aβ1–42 reduction” value [8] was 31% and the “margin in Cmax to the projected efficacious clinical dose” value (acute oral dose in dogs; 300 mg/kg) was 43 fold. The tolerability (acute oral dose in dogs; acute oral dose of 300 mg/kg) was “tolerated with no significant changes in bilirubin levels or other clinical pathological assessments”, the ALT finding ([9]; 200 mg for 24 days) was “ALT elevations were observed” and the tolerability ([9]; dosed acutely) was “well tolerated”. The “Aβ1–37 and Aβ1–38 in plasma and CSF” value [9, 11] was “dose-dependent increase”, the “Aβ1–42 and Aβ1–40 in plasma and CSF” value [9, 11] was “decrease” and the “total Aβ1–x in plasma and CSF” value [9, 11] was “no change”. The Papp (Caco-2 permeability) was 3.5 ×10⁻⁶ cm/s, the “CYP 3A4 HLM time-dependent inhib. KI” value (CYP3A4 [1]; HLM) was 82.5 µM and 83 µM and the clearance at 24 h (pharmacokinetics in rat) was 11.2 ± 0.4 mL/min/kg. The IC50 (CYP3A4 [10]) was 0.51 µM, the “CYP2C subfamily IC50s” value (CYP2C subfamily) was “single digit micromolar” and the “fold less potent at hERG than compound 3” value (hERG ion channel) was 6 fold.
